Consider seven compounds from ChEMBL document CHEMBL2346542, “Preliminary biological evaluation and mechanism of action studies of selected 2-arylindoles against glioblastoma” (Bioorg Med Chem, 2013).

pIC50: −log10 of the molar value. Calls of active or inactive are those of the source. No cut-off for these calls is given here.

For orientation: pIC50 means the IC50 on a negative log10 scale, so that one unit is a factor of ten.

Experiment [1] has as its system U-87 MG. Nature of the experiment: Induction of oxidative stress in human U87MG cells assessed as increase in reactive oxygens species generation at 100 uM after 1 hr by H2DCFDA dye based flow cytometry. The class given is functional, cell-based. To be noted: U-87MG ATCC. In short, it runs like this: (§1)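 1321N1 (DMEM, 10% FBS, 2 mM glutamine) or U87MG (EMEM, 10% FBS, glutamine, pyruvate, NEAA) cells seeded at 20,000/well and attached overnight. Loaded with 25 µM carboxy-H2DCFDA for 30 min at 37 °C in the dark, then treated for 60 min; TBHP 100 µM was the positive control, vehicle ≤0.5% ethanol/DMSO. Washed in HBSS, trypsinised, then flow cytometry at 488/519 nm.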
On the technique in general: Flow cytometry measures light scatter and fluorescence of single cells or particles in a stream.

Experiment [2] concerns 1321-N1. Nature of the experiment: Induction of oxidative stress in human 1321N1 cells assessed as increase in reactive oxygens species generation at 100 uM after 1 hr by H2DCFDA dye based flow cytometry. The class given is functional, cell-based. In short, it runs like this:
as §1

The subject of experiment [3] is U-87 MG. Nature of the experiment: Induction of oxidative stress in human U87MG cells assessed as increase in reactive oxygens species generation at 500 uM after 1 hr by H2DCFDA dye based flow cytometry. The class given is functional, cell-based. To be noted: U-87MG ATCC. In short, it runs like this: (§2)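 Cells at 20,000/well in six-well plates, attached overnight. Loaded with 25 µM carboxy-H2DCFDA for 30 min at 37 °C in the dark, then given compound at 500 µM for 60 min. Positive control TBHP 100 µM. Washed in HBSS, trypsinized, resuspended in PBS, strained. Flow cytometry at FITC ex/em 488/519 nm. Vehicle ≤0.5% ethanol and DMSO.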

Experiment [4] concerns 1321-N1. Nature of the experiment: Induction of oxidative stress in human 1321N1 cells assessed as increase in reactive oxygens species generation at 500 uM after 1 hr by H2DCFDA dye based flow cytometry. The class given is functional, cell-based. Summed up: as §2
Experiment [5] is described as follows: Antiproliferative activity against human U251MG cells assessed as inhibition of cell growth after 72 hrs by MTT assay. The class given is functional, cell-based. To be noted: U-251, 72 h. In short, it runs like this:
(§3)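 Short-term GBM cultures derived from tumour biopsies, and U251MG, kept in Hams F10 with 10% foetal calf serum at 37 °C without CO2. Cells seeded at 10³ per well and grown 48 h. Then dosed at 0.01–1000 µM in quadruplicate, compound renewed every 24 h, followed by 24 h recovery in compound-free medium. MTT (1 mg/mL) added for 4 h, formazan dissolved in DMSO, OD570 read. IC50 from nonlinear regression vs untreated controls.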
(Tetrazolium dyes change colour on reduction, which living cells bring about.)

Experiment [6] is described as follows: Antiproliferative activity against human IN1760 cells assessed as inhibition of cell growth after 72 hrs by MTT assay. The class given is functional, cell-based. To be noted: IN1760, 72 h. In short, it runs like this:
as §3

Experiment [7] is described as follows: Antiproliferative activity against human IN1265 cells assessed as inhibition of cell growth after 72 hrs by MTT assay. The class given is functional, cell-based. In short, it runs like this:
as §3

Experiment [8] is described as follows: Antiproliferative activity against human IN1472 cells assessed as inhibition of cell growth after 72 hrs by MTT assay. The class given is functional, cell-based. To be noted: IN1472, 72 h. In short, it runs like this:
as §3

Experiment [9] can be described thus: Antiproliferative activity against human IN859 cells assessed as inhibition of cell growth […] by MTS assay. The class given is functional, cell-based.
Experiment [10] concerns U-87 MG. Nature of the experiment: Induction of autophagy in human U87MG cells assessed as acidic vesicular organelle formation at 500 uM after 1 hr by acridine orange based flow cytometry in presence of 5 mM, MA. The class given is functional, cell-based. As to conditions: U-87MG ATCC. In short, it runs like this:
(§4)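 Acridine orange AVO assay as above: compound at 500 µM for 60 min, given together with 3-methyladenine 5 mM dissolved in medium. Then 3 µM acridine orange for 15 min at 37 °C, flow cytometry at ex/em 488/615 nm. Two experiments.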

Experiment [11] has as its system 1321-N1. Nature of the experiment: Induction of autophagy in human 1321N1 cells assessed as acidic vesicular organelle formation at 500 uM after 1 hr by acridine orange based flow cytometry in presence of 5 mM, MA. The class given is functional, cell-based. Summed up: as §4
Experiment [12] relates to U-87 MG. Nature of the experiment: Induction of autophagy in human U87MG cells assessed as acidic vesicular organelle formation at 500 uM after 1 hr by acridine orange based flow cytometry. The class given is functional, cell-based. To be noted: U-87MG ATCC. Summed up:
(§5)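 Cells at 20,000/well in six-well plates, attached overnight. Treated with compound at 500 µM for 60 min, then stained with 3 µM acridine orange for 15 min at 37 °C in the dark. Washed in PBS, trypsinized, strained. Red fluorescence read by flow cytometry at ex/em 488/615 nm (PE-Texas Red). Vehicle ≤0.5% ethanol. One of two experiments shown.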

Experiment [13] relates to 1321-N1. Nature of the experiment: Induction of autophagy in human 1321N1 cells assessed as acidic vesicular organelle formation at 500 uM after 1 hr by acridine orange based flow cytometry. The class given is functional, cell-based. Summed up:
as §5

Experiment [14] has as its system U-87MG ATCC. Nature of the experiment: Antiproliferative activity against human U87MG cells assessed as inhibition of cell viability after 48 hrs by MTS assay in presence of 500 uM antioxidant, ascorbic acid. The class given is functional, cell-based.
The subject of experiment [15] is 1321-N1. Nature of the experiment: Antiproliferative activity against human 1321N1 cells assessed as inhibition of cell viability after 48 hrs by MTS assay in presence of 500 uM antioxidant, ascorbic acid. The class given is functional, cell-based.
Experiment [16] relates to U-87 MG. Nature of the experiment: Induction of oxidative stress in human U87MG cells assessed as reactive oxygens species generation at 500 uM after 1 hr by H2DCFDA dye based flow cytometry in presence of 500 uM antioxidant, ascorbic acid. The class given is functional, cell-based. To be noted: U-87MG ATCC. In short, it runs like this:
(§6)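 Run as the carboxy-H2DCFDA ROS flow-cytometry assay (25 µM dye for 30 min, then compound at 500 µM for 60 min, read at ex/em 488/519 nm), with ascorbic acid 500 µM added under the same procedure and time point.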

Experiment [17] concerns 1321-N1. Nature of the experiment: Induction of oxidative stress in human 1321N1 cells assessed as reactive oxygens species generation at 500 uM after 1 hr by H2DCFDA dye based flow cytometry in presence of 500 uM antioxidant, ascorbic acid. The class given is functional, cell-based. Summed up:
as §6

The nature of experiment [18]: Antiproliferative activity against human U87MG cells assessed as inhibition of cell growth after 48 hrs by MTS assay. The class given is functional, cell-based, U-87MG ATCC. To be noted: for IC50: u-87mg atcc. In short, it runs like this: (§7)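 1321N1 grown in DMEM with 10% FBS and 2 mM L-glutamine; U87MG in EMEM with 10% FBS, 2 mM L-glutamine, 1 mM pyruvate and 1% NEAA; 37 °C, 5% CO2. Seeded overnight at 3500 (1321N1) or 4000 (U87MG) cells/200 μl, 50–60% confluent. Compound added in quadruplicate for 48 h. MTS reagent added for 60 min, A490 read. IC50 vs vehicle (≤0.5% ethanol or DMSO) by nonlinear regression.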

Experiment [19] in a line: Antiproliferative activity against human 1321N1 cells assessed as inhibition of cell growth after 48 hrs by MTS assay. The class given is functional, cell-based. To be noted: for IC50: 1321-n1. Summed up:
as §7

Experiment [20] in a line: Antiproliferative activity against human U87MG cells assessed as inhibition of cell growth at 400 uM after 48 hrs by MTS assay. The class given is functional, U-87MG ATCC. To be noted: U-87 MG, read-out: GI.

With `CC(C)(C)OO`, the result in experiment [1] and in experiment [2] was Active.
`OCc1c(-c2ccccc2)[nH]c2ccccc12`: the outcome in experiment [3] and in experiment [4] was Active.
With `Oc1ccccc1-c1cc2ccccc2[nH]1` [2-(2'-HYDROXYPHENYL)-1H-INDOLE], the negative logarithm of the IC50 (pIC50) is 4.04 in [5]; under 3.00 in [6]; 4.05 in experiment [7]; 4.32 in [8]; 3.40 in [9]. Moreover, the outcome in experiment [10], in [11], in experiment [16] and in experiment [17] was inactive. Besides, the outcome in [12], in experiment [13], in experiment [3] and in experiment [4] was Active. For the same compound, the inhibition result in experiment [14] and in [15] was “inactive” each time.
Take `COc1ccccc1-c1cc2ccccc2[nH]1` [2-(2'-METHOXYPHENYL)-1H-INDOLE]: the result in experiment [3] and in experiment [4] was inactive. Moreover, the IC50 entry in experiment [18] and in experiment [19] was “Not Active” each time.
`O=Cc1c(-c2ccccc2)[nH]c2ccccc12` [2-PHENYL-1H-INDOLE-3-CARBALDEHYDE]: the IC50 entry in experiment [18] and in experiment [19] was “Not Active” in each case.
`c1ccc(-c2cc3ccccc3[nH]2)cc1` [2-PHENYL-1H-INDOLE]: the outcome in [3] and in [4] was inactive. In [20], the inhibition of growth at 400 µM came to 7%. Further, the IC50 entry in experiment [18] and in [19] was “Not Active” in each case.
`OCc1c[nH]c2ccccc12` [INDOLE-3-CARBINOL]: the pIC50 in [18] (Homo sapiens, U-87 MG, 48 h, read-out: IC50) is 3.28; in [19] (Homo sapiens, 1321-N1, 48 h, read-out: IC50), 3.51.
